Data: the EternaBench riboswitch data

System: MS2 coat protein
Assay: apparent Kd, MS2 coat protein; higher = weaker binding; RNA-MaP array
In short: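 With or without input ligand, designed RNAs transcribed on an Illumina sequencing chip from sequenced DNA templates were incubated at room temperature with fluorescently labeled MS2 coat protein at 1.5 nM to 3 μM. The buffer was Tris-HCl pH 7.5 with KCl, MgCl2, BSA, DTT, tRNA and Tween20, and incubation ran 0.8–1.5 h at the lowest and 10–20 min at the highest concentrations. Apparent Kd is reported as the median of fits to binding curves from individual clusters. Designs measured on fewer than 10 clusters are not included.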

[1] = designed as: OFF switch for flavin mononucleotide, no ligand
[2] = ligand present: flavin mononucleotide, designed as: OFF switch for flavin mononucleotide
[3] = designed as: ON switch for theophylline, no ligand
[4] = ligand present: theophylline, designed as: ON switch for theophylline
[5] = designed as: ON switch for flavin mononucleotide, no ligand
[6] = ligand present: flavin mononucleotide, designed as: ON switch for flavin mononucleotide
[7] = designed as: ON switch for tryptophan, no ligand
[8] = ligand present: tryptophan, designed as: ON switch for tryptophan
[9] = designed as: OFF switch for theophylline, no ligand
[10] = ligand present: theophylline, designed as: OFF switch for theophylline

Sequence	apparent Kd [1] [nM]	apparent Kd [2] [nM]	further results
CUAAGAUAAGAAGGAUAUAAAACAUGAGGAUCACCCAUGUAAAAGUACAUCACACUACAAAUGGAUUAGAAGGUCUUAAUAACC	10.2	8.47	
GAUCCACAUGAGGAUCACCCAUGUGAGGAUACCAGUACCAGAUCCUACCCUUGGCAGCCUAACCUUCAUUCAACACGAAUAAGAA			apparent Kd [3]: 12.4 nM; apparent Kd [4]: 14.3 nM
UAUGGCAACUUAGGAUAUCAAUGCAUCGAUUAUUGAGAAGGAAGAAACAUGAGGAUCACCCAUGUCUCUACAGGGAUAAGGACC	7.38	7.98	
AGAGUUAUUGAGAAGGAAACAUUGACAUGAGGAUCACCCAUGUACUUGGCUAAGGAGCCGAGUGUUUAGGAUAUCAUUCAGAUA			apparent Kd [5]: 25.6 nM; apparent Kd [6]: 9.33 nM
UUCAUCAACACAGGAUAUUCCGUCACAUGAGGAUCACCCAUGUAGCGCGUAGAUUACGGGCUUUCGAAGAAGGGUGUAAAGUCC			apparent Kd [5]: 54.2 nM; apparent Kd [6]: 43.3 nM
UGGUCGCAGUGAGGAUAUCCAGUCUAGGCACACGGAGAAGGCACGCGACAUGAGGAUCACCCAUGUAGACGAUAUGCUCCAGGU	22.1	31.3	
CCUCGUAAUGAGGAUAUUAGGAAUUCUGGUCCAUAAGAAGGCAUGACAUGAGGAUCACCCAUGUAGCGGAUGGG	102	145	
GCACGGCUAGAGAAGGGAAGGUGGAAGAGAUGUGAGGGACAUGAGGAUCACCCAUGUCUUACGAUUCAGGAUAUCUGAGAGGCU	10.2	10.3	
UGAGUGAAGGAGAAGGGUCUUCAGGAAAUACGGAAAUAACAUGAGGAUCACCCAUGUUCAAGCAGACAGGAUAUCCAAUGUUGG			apparent Kd [5]: 18.8 nM; apparent Kd [6]: 14.6 nM
AAUGCGAGACUAGGAUAUUGCAUUCAACUCGUGCAAGAAGGAGUCGUUUCAUACAUGAGGAUCACCCAUGUCCAUAUUUCUCAA			apparent Kd [5]: 14.5 nM; apparent Kd [6]: 7.44 nM
GGACACGAAGGAUAUACCCAAUGCCUGAGAAAACUCAUGGGACAUGAGGAUCACCCAUGUAGAAGGUCGUUAAA	558	416	
GUGCAAAACCAGAAGGGACAUUAAAGGGUAAAGUCAGGAUAUGGCACAUGAGGAUCACCCAUGUAGACUAGACGCGUUAUUUUC			apparent Kd [5]: 9.99 nM; apparent Kd [6]: 9.11 nM
UUGAAGAAUCACAUGAGGAUCACCCAUGUCAGGGUGAGUUUUGAGGAUAUACCGCCCAGGACUCGGUAGAAGGCAAGAAAUUAA	553	562	
AAGCGACGUGACGCCUACAUGAGGAUCACCCAUGUAUGAAACAGAAGGUCCCGGAACCUUUACCGGAAGGAUAUGUAUCGUGCU	9.18	7.78	
GCUUGCUCAGAGGAUAUAGUUUCAACCACUCUACUAGAAGGCUGUACAUGAGGAUCACCCAUGUCCUUAAUCUC	22.6	23.7	
UCGAACGGGCAAGGAUAUCGAAGAUCCAAAAUUCGAGAAGGUGCAUGUGAUCGUCCGGUGUCACAUGAGGAUCACCCAUGUCAA	354	179	
UAGAAUACAGGAUAUACAGCGAGAAAUCAUAUAAUAUACACACAUGAGGAUCACCCAUGUAGAAGGGAAUAAGG	24.9	24	
UAUUUGUUGAAGAAGGAGCGUACAUGAGGAUCACCCAUGUCCAACGUCUACGCGGGUUAUGUUAGCUAGGAUAUUCCGAAAUGG	28.3	22.1	
AAAUACAUGAGGAUCACCCAUGUCAAUAAUCGAGGACCGGUACGGCCGCCACUCGAUCGGCCAAGAAAAUGAAAGAUGAUCUCUA			apparent Kd [7]: 26.9 nM; apparent Kd [8]: 30.7 nM
GAGAGAUAAGGAUAUCCACAACGGGACAUGAGGAUCACCCAUGUACCCUCAUUCCUCGCAGGAGAAGGUAUCAUGU	22.4	44.3	
GCACCUAGGUCAGGAUAUCAAAAUGUCAUACAUGAGGAUCACCCAUGUGUCGUUAAGUAACACUGUGAGAAGGGACAACUUGAA	10.3	8.82	
CCUUAACAUGAGGAUCACCCAUGUCUGGAUACCAGAUACAGAUAAAUCCCUUGGCAGCCAAAAUAUGAAAGAAAUAAAAUAAGAA			apparent Kd [3]: 41.3 nM; apparent Kd [4]: 48.9 nM
UGCGCGAGAGGAUAUUAUCGUAACUACAUGAGGAUCACCCAUGUUUCGCCCGUAGCUGGAUAAGAAGGCUCGAGUG	14.6	20.7	
UUGCUCUCUUCGGCCGCCACUACACGCGAGUUGACGACUGGCGGACAUGAGGAUCACCCAUGUCAUAGGACCGGGAAUCACGCUG			apparent Kd [7]: 13.4 nM; apparent Kd [8]: 13.8 nM
AAGGACAUGAGGAUCACCCAUGUAGAGGAGCGAGGACCGGUACGGCCGCCACUCGGUGACAUUCGAUAAUGCCGAAUAAGACAUC			apparent Kd [7]: 23.6 nM; apparent Kd [8]: 22.6 nM
UUAUAGAGAGGAUAUACAUGAGGAUCACCCAUGUUAUUACCAAGCUUGAUGGGUAUGCGUAGAAGGCUCAUGAA	19.1	35	
AGAAGCUAAUCCGGCUCAUACAUGAGGAUCACCCAUGUUUUCAGAAGGGAGUCCGUCGCACCGACUCAGGAUAUGAUUCAAGAA			apparent Kd [5]: 15.6 nM; apparent Kd [6]: 21.8 nM

Sequence	apparent Kd [1] [nM]	apparent Kd [2] [nM]	further results
AUAUCCUCAACAGGAUAUACACGUGACUAAAUGGUAGAAGGGUUAGCAGACGACAUGAGGAUCACCCAUGUUUAGGAUAAAGCG			apparent Kd [5]: 10.7 nM; apparent Kd [6]: 9.66 nM
GUCAUGUUAGGAUAUACACGUACCCGCCGACAGCCAGCAAUGUAGAAGGAACAUGAGGAUCACCCAUGUCGUGG	15.2	31.5	
UCUUCCCGCUUAGGAUAUCUUGCUAAUUUGUGUAGAGAAGGAAGUGUAAACAUGAGGAUCACCCAUGUGGCCUCCAGAUAAAGC	12.1	14.9	
AUGUCCUAAACGGCCGCCACUUACAUGAGGAUCACCCAUGUUUACCGAUAUGGUUGUUGCUUUCCAAGGACCGGGUUUAAUCUGC			apparent Kd (designed as: OFF switch for tryptophan, no ligand): 12.7 nM; apparent Kd (ligand present: tryptophan, designed as: OFF switch for tryptophan): 13.5 nM
CAAACAUUAUCAGGAUAUGUGCAAGAUCCGACAUGAGGAUCACCCAUGUUGCGGCAUCUCGGUUGACAGAAGGGAUCAUCGCCU			apparent Kd [5]: 11.2 nM; apparent Kd [6]: 10.1 nM
AAGACGAAGAAGAAGGGCAUACAUGAGGAUCACCCAUGUGAAAAUGUGCUGAAAGAACAUAAAUUGCAGGAUAUUCACACAAGU			apparent Kd [5]: 11.2 nM; apparent Kd [6]: 6.42 nM
UCACACGUUGUAGGAUAUGUCACGCAUAGAACAUGAGGAUCACCCAUGUAUCCCUGUCAUGCCAGACAGAAGGACACUAACGCG	55.5	129	
CAAUGACCCAAGGAUAUCUGCAGACGCGAGCCCAGAGAAGGUGGGACAUGAGGAUCACCCAUGUUCUCGUGUGA	37	73.1	
CGUACAGUCGAAGGAUAUUCGCGGGAGUUUGCCGAAGAAGGUCGCUAGUAGGGUGACAUGCUGUGACAUGAGGAUCACCCAUGU	165	239	
UGACUGGUCGGAGGAUAUGGCAACACGUUUUCGCCAGAAGGCCGACAUGAGGAUCACCCAUGUGGGACACUAGGGCGACUUCCU	166	35.8	
GCAAAGAAAGCAGUGUAAACAUGAGGAUCACCCAUGUGAUGGAGAAGGUAUAGGCUGGUCGUAUAUAAGGAUAUCCUAAGCAAA			apparent Kd [5]: 18.6 nM; apparent Kd [6]: 17.6 nM
UCUUGAGGCUAGGAUAUCAUACAUAAAAGCAACUGAGAAGGAGCCACAUGAGGAUCACCCAUGUAUCCGUUAUG	16.5	71.6	
GUCGUCACAGGAUAUACAUGAGGAUCACCCAUGUUCCCGUGUAAAUGGGUUGUGUUAGGUAGAAGGGUGCACGC	17.4	27.8	
GGAUUUGAUCCAGGAUAUUAACAAUCCUCAGAUCAAAAUACAUGAGGAUCACCCAUGUACUCAAAUAAGAAGGGGAUGGCGGCC	25.7	20.5	
CUGGAUCCGGGAGGAUAUAGACGUUCAGCCUCGUUGCUAACAAGACAUGAGGAUCACCCAUGUAUCUAGAAGGCCCGCCUGGGA			apparent Kd [5]: 19.8 nM; apparent Kd [6]: 13.8 nM
GGAAGGACAGUUGAUACCAGUUUCAAAGGCGGUAAUCACUACAUGAGGAUCACCCAUGUCAACCCUUGGCAGCAAUAGACCGUGG			apparent Kd [9]: 18.8 nM; apparent Kd [10]: 24 nM
AUGAUGUAAGGAUAUUGCGCGAUGUUUACCAUUGGUCUGCACAAGAAGGUACAUGAGGAUCACCCAUGUGGGCC	27.9	39.9	
CGAGUGUGAGGAUAUCAGUUCAAUAGGGCUACGCCGUGUCGUGAGAAGGCACAUGAGGAUCACCCAUGUAAUAA	58.3	122	
AGUUACAUGAGGAUCACCCAUGUCCGGUUGCGAGGACCGGUACGGCCGCCACUCGGGUACAUCCCAGAAAAUACUGAAUGCCUGC			apparent Kd [7]: 55.4 nM; apparent Kd [8]: 51 nM
GGACAUGAGGAUCACCCAUGUGGGAUCCACUACGGUCACGCUAGAAGGGAUGUGGGUGGCCGAUAUCAGGAUAUAGCAGUUUAG	381	189	
CGGGUGUAGACAGGAUAUGCAAAUAAAGGUGAAGCAGAAGGGUCACAUGAGGAUCACCCAUGUCACUAAAUUGGCGGUAUAAGA	39	159	
UAGGAUUAAGGAGGAUAUCGCCAAUAAGCUUCGCGAGAAGGCCUAUAUACAUGAGGAUCACCCAUGUUUGGUUGUUAGUGUCUU	7.9	10.6	
CAGACGUAGAUUACAUGAGGAUCACCCAUGUCAUACCAGAUCAGAAGGGUUCUAGAGCGUACUCAACAGGAUAUGAUAAGUCCC			apparent Kd [5]: 18.3 nM; apparent Kd [6]: 16.5 nM
GGGCCCUUCUCAUAGGAUAUACUUUAUACCACAUGAGGAUCACCCAUGUAAACAUAAUUAAGAAAGUAGAAGGAUGACGAAAAUCG			apparent Kd [5]: 10.4 nM; apparent Kd [6]: 8.98 nM
UCGUGCAGAUAGGAUAUAUAGUCACUGUCGUCUAUAGAAGGAUCUACAUGAGGAUCACCCAUGUAAUGUGAGUC	132	30.6	
AUCACUGUGAAAGAUACCAGCGCCCUACCUAUCUUCUGUUACAUGAGGAUCACCCAUGUUCGCCCUUGGCAGCUUGAGAUGGAUC			apparent Kd [9]: 49 nM; apparent Kd [10]: 70.6 nM
AAUACAAAACAUGAGGAUCACCCAUGUCCCGAGACUAAACUAAGAAGGUGACCAACCAAAAGGGUCAAGGAUAUUAGGAUCUAU			apparent Kd [5]: 28.9 nM; apparent Kd [6]: 13.4 nM
